The text below walks through data of paper PMC4684756 (Nature immunology, 2015).

As usually defined, the Kd is the free concentration of one partner at which half of the binding sites on the other are occupied at equilibrium, for simple one-to-one binding. The term koff denotes the first-order rate constant of dissociation. One may read the kon as a measure of how fast the partners come together. A lower kon goes with slow association.

Test [1] has as its system CD8+ 42F3 T cells. As to the kind of experiment: IL-2 release dose response of CD8+ 42F3 T cells to peptide-pulsed APCs. Type of test: cell-based, murine. As to conditions: for maximal IL-2 response (high / medium / low): transduced CD8+ 42F3 cells, among CD8-dependent agonists; for IL-2 agonist character (in words): titrated IL-2 response in CD8+ 42F3 T cells. In short, it runs like this:
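Murine 58−/− hybridoma (TCRα−β−) expressing CD8αβ, retrovirally transduced with 42F3 TCR, co-cultured 1:1 with LM1.8-L^dW97R APCs (5x10⁴ cells; grown in RPMI/10% FBS) and titrated peptide for 20 h at 37°C. Peptide stocks were 50mM in DMSO, diluted in RPMI. IL-2 in supernatants was measured by HRP-colorimetric ELISA. EC50 and Emax came from the titration curves.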

For test [2], the target named is p4B10 / H-2L^d mini-MHC m31r (murine). Nature of the test: SPR. (SPR reads the build-up and loss of mass on a sensor chip optically.)
For test [3], the target named is pCPA12 / H-2L^d mini-MHC m31r (murine). Nature of the test: SPR.
Test [4] concerns the target pCPB7 / H-2L^d mini-MHC m31r (murine). Nature of the test: SPR.
Test [5] concerns the target pCPB9 / H-2L^d mini-MHC m31r (murine). Nature of the test: SPR.
The target of test [6] is pCPC5 / H-2L^d mini-MHC m31r (murine). Nature of the test: SPR.
Test [7] has as its target pCPE3 / H-2L^d mini-MHC m31r (murine). Nature of the test: SPR.

Entries after “also recorded” stand apart in the source; their conditions may differ.

For the substance FLSPFWFDI [p5E8], in test [1], the “maximal IL-2 response (high / medium / low)” value is “high”.

For VPYMAEFGM [pCPA12], in test [1], the “IL-2 agonist character (in words)” value is recorded as “partial IL-2 responses; also recorded: partial agonist” and the “maximal IL-2 response (high / medium / low)” value is on record as “medium”.

Take SPAPRPLDL [pCPC5]: the “IL-2 agonist character (in words)” value in test [1] is reported as “partial IL-2 responses; also recorded: partial agonist”.

42F3 TCR: the Kd in test [2] is 10 µM; in test [3], 2000 nM; in test [6] it was 1000 nM; in test [7] it was 700 nM. Also, the koff in test [2] is above 0.5 s⁻¹; in test [3], 0.0579 s⁻¹; in test [4], 0.0579 s⁻¹; in test [5], 0.0668 s⁻¹; in test [6] it was 0.197 s⁻¹; in test [7] it was 0.166 s⁻¹. Besides, the kon in test [3] was determined as 31400 M⁻¹ s⁻¹; in test [4], 495000 M⁻¹ s⁻¹; in test [7] it was 58600 M⁻¹ s⁻¹.

As for MPAGRPWDL [pCPE3], the “IL-2 agonist character (in words)” value in test [1] is “weak agonist; also recorded: partial agonist”.
